ChEMBL document CHEMBL5107974, “Design, synthesis, and biological evaluation of new thalidomide-donepezil hybrids as neuroprotective agents targeting cholinesterases and neuroinflammation” (RSC Med Chem, 2022)
The source made the active and inactive calls. The calls are words filed in the database; no cut-off is given here.

Assays:
[1] = biological target: Cholinesterase (Equus caballus) (UniProt P81908); test: Inhibition of equine serum BuChE using S-butyrylthiocholine iodide as a substrate at 30 uM incubated for 10 mins by DTNB reagent based Ellman's method; type: cell-free
Cholinesterase (Equus caballus), sequence (P81908 whole entry): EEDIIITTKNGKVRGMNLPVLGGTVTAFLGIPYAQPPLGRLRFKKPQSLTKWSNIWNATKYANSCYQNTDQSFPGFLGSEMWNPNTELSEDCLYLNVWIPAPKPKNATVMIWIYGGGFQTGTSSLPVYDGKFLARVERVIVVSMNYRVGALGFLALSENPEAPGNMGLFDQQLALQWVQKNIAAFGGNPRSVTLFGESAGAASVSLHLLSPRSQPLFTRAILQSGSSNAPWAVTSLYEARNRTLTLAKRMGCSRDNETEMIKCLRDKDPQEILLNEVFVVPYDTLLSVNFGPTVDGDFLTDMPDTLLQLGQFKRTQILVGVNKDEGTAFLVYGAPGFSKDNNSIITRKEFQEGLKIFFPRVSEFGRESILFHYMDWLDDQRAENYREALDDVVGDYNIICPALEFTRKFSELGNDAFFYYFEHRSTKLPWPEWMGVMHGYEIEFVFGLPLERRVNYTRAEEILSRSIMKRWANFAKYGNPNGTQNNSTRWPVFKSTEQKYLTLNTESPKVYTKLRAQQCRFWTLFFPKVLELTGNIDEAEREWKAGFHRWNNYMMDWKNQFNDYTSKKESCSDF
Summary of the method: (§1)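 Ellman method in Tris-HCl 0.02 M pH 7.5 with BSA, inhibitor at 30 uM final, DMSO 0.2% vehicle as negative control. Enzyme (eeAChE or equine serum BuChE) with DTNB preincubated 10 min at room temperature; acetylthiocholine or butyrylthiocholine iodide added, absorbance at 415 nm after 10 min. Activity as % of DMSO control, blank-corrected; triplicate.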

[2] = biological target: Acetylcholinesterase (Electrophorus electricus) (UniProt O42275); test: Inhibition of electric eel AChE using […] as a substrate at 30 uM incubated for 10 mins by DTNB reagent based Ellman's method; summary of the method: as §1
Acetylcholinesterase (Electrophorus electricus), sequence (O42275 24-633 limits assumed): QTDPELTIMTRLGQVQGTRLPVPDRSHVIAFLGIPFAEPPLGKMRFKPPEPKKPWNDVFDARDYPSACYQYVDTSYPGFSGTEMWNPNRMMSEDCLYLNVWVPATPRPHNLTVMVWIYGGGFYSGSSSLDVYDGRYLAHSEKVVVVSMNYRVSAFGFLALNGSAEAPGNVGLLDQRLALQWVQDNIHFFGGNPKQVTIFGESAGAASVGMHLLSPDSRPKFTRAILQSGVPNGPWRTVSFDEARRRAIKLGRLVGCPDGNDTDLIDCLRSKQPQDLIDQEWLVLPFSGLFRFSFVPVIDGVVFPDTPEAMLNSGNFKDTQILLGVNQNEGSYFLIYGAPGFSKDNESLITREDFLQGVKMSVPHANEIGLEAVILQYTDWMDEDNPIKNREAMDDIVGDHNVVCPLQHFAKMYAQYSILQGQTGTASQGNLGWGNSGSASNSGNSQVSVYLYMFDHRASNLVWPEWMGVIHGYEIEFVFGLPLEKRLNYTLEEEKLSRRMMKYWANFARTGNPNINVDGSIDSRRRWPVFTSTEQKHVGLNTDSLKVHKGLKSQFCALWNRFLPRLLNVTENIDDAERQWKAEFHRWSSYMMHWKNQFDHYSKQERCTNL

Rattus norvegicus [3] = test: Anti-inflammatory activity in LPS-induced Wistar rat assessed as decrease in immobility time at po dosed measured upto 24 hrs by open field test; type: functional, organism-based
Summary of the method: (§2)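 Adult male Wistar rats (n = 7–8 per group), overnight 8 h fast; vehicle or compound by gavage, then LPS or saline intraperitoneally. 2 h after LPS, each rat was placed in the centre of a circular open-field arena and filmed for 5 min. Distance travelled and immobility time were scored by video tracking. Results given as mean ± SEM.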

Acetylcholinesterase = Acetylcholinesterase (Electrophorus electricus, UniProt O42275); test: Inhibition of electric eel AChE using […] as a substrate incubated for 10 mins by DTNB reagent based Ellman's method
Acetylcholinesterase, sequence (O42275 whole entry): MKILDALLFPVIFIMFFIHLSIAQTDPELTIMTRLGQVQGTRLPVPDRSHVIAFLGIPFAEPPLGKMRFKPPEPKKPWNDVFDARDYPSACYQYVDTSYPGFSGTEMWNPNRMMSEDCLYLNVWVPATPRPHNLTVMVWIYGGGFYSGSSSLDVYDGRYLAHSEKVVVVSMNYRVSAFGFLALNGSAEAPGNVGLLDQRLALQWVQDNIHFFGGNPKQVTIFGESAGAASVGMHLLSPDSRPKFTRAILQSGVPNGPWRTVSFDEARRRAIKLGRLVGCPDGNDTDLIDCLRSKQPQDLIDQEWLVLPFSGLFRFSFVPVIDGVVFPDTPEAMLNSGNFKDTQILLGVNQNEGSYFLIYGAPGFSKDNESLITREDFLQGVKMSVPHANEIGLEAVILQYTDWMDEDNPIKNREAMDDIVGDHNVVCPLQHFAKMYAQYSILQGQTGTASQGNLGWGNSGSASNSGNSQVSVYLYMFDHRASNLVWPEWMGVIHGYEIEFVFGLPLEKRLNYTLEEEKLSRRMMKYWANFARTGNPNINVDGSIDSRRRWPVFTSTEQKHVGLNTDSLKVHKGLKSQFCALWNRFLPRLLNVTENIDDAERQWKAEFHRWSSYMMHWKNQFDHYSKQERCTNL

SH-SY5Y [4] = test: Neuronal plasticity in human SH-SY5Y cells assessed as increase in SYP gene expression at 10 uM incubated for 24 hrs by RT-PCR analysis; type: functional, cell-based
Summary of the method: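 SH-SY5Y cells grown in DMEM with 10% FBS and differentiated with retinoic acid (10 μM) for 6 days. Compound 10 μM for 24 h. RNA extracted, SYP mRNA measured by quantitative RT-PCR, relative quantity by 2^-ΔΔCt against untreated cells. Three independent experiments, mean ± SEM, Student's t-test.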

THP-1 [5] = test: Anti-inflammatory activity in human THP-1 cells assessed as inhibition of LPS-induced iNOS expression at 10 uM incubated for 24 hrs by RT-PCR analysis; type: functional
Summary of the method: (§3)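 THP-1 monocytes differentiated to microglia-like cells with PMA 5 ng mL-1 for 24 h, then exposed 24 h to LPS 1 ug mL-1 together with compound (10 uM). RNA extracted; expression by quantitative RT-PCR, relative quantification by 2^-ΔΔCt with untreated cells as control. Mean ± SEM of three independent experiments.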

[6] = Permeability of compound in PBS buffer at pH 6.6 by PAMPA-GIT assay; type: ADME
Summary of the method: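 PAMPA-GIT: 10 μM compound in PBS pH 6.6 as donor, filter coated with soy L-α-phosphatidylcholine (20 mg/mL in dodecane). Acceptor was PBS pH 7.4:DMSO (95:5). Plates shaken at 50 rpm for 8 h at room temperature. Run in triplicate; absorbed fraction (Fa%) classed high, medium or low.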

[7] = Permeability of compound in PBS buffer at pH 7.4 by PAMPA-BBB assay; type: ADME; details: read-out: permeability
Summary of the method: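 PAMPA-BBB: compound dissolved in ethanol, diluted with PBS pH 7.4 and filtered, then added in triplicate to a donor filter coated with porcine brain polar lipid (20 mg/mL in dodecane). Acceptor was PBS pH 7.4:ethanol (70:30). Incubated 2 h 45 min at about 25 °C, humidified. Donor and acceptor concentrations read by UV; compounds classed BBB+ or BBB−.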

Rattus norvegicus [8] = test: Anti-inflammatory activity in LPS-induced Wistar rat assessed as increase in traveled distance at po dosed measured upto 24 hrs by open field test; type: functional, organism-based; summary of the method: as §2
THP-1 [9] = test: Anti-inflammatory activity in human THP-1 cells assessed as inhibition of LPS-induced IL-1beta expression at 10 uM incubated for 24 hrs by RT-PCR analysis; type: functional; summary of the method: as §3
Rattus norvegicus [10] = test: Anti-inflammatory activity in LPS-induced Wistar rat assessed as increase in food intake at po dosed measured upto 24 hrs; type: functional, organism-based
Summary of the method: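 Adult male Wistar rats (n = 7 per group), housed individually; overnight 8 h fast, then food removed 2 h on the test day. Vehicle or compound was given by gavage, then LPS or saline intraperitoneally. Pre-weighed pelleted feed was reintroduced and weighed at 2, 4, 6 and 24 h. Results given as mean ± SEM.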

SH-SY5Y [11] = test: Cytotoxicity against human SH-SY5Y cells assessed as reduction in cell viability at 80 uM incubated for 24 hrs by MTT assay; type: functional
Summary of the method: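 SH-SY5Y cells seeded at 2×10^4 per well, grown 24 h, then treated 24 h at 37 °C (range 2.5–80 uM). MTT 0.5 mg mL-1 in HBSS for 2 h; formazan dissolved in isopropanol, read at 570 nm (reference 690 nm). Viability relative to untreated cells; mean ± SEM of three independent experiments.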

Compound	inhibition [1]	inhibition [2]	other results
Cc1ccc(N2CCN(C(=O)CN3C(=O)c4ccccc4C3=O)CC2)cc1	0.3%	11.6%	
O=C(CN1C(=O)c2ccccc2C1=O)N1CCN(c2ccncc2)CC1	-4.47%	85%	Activity (Rattus norvegicus [3]): Active; IC50 (Acetylcholinesterase): 3.15 µM; Activity (SH-SY5Y [4]): Active; inhibition at 10 µM (THP-1 [5]): 43%; Fa [6]: 69.8%; Papp ([6]; read-out: permeability): 3.15 ×10⁻⁶ cm/s; Papp [7]: 13.9 ×10⁻⁶ cm/s; Activity (Rattus norvegicus [8]): Active; inhibition at 10 µM (THP-1 [9]): 39%; Activity (Rattus norvegicus [10]): Active
O=C(CN1C(=O)c2ccccc2C1=O)N1CCN(c2ncccn2)CC1	-5.36%	39.6%	Activity (SH-SY5Y [11]): 50%
O=C(CN1C(=O)c2ccccc2C1=O)N1CCN(c2ccc([N+](=O)[O-])cc2)CC1	-4.97%	16.9%	
O=C(CN1C(=O)c2ccccc2C1=O)N1CCN(Cc2ccc(Cl)cc2)CC1	1.26%	7.82%	
O=C(CN1C(=O)c2ccccc2C1=O)N1CCN(c2ccc(Cl)cc2)CC1	-2.09%	8.11%	Activity (SH-SY5Y [11]): 50%
COc1ccc(CN2CCN(C(=O)CN3C(=O)c4ccccc4C3=O)CC2)cc1	25.4%	17.1%	
O=C(CN1C(=O)c2ccccc2C1=O)N1CCN(Cc2ccc(Br)cc2)CC1	-1.37%	8.38%	
